The text below walks through data of ChEMBL document CHEMBL1125747, “Design, synthesis, and physicochemical properties of a novel, conformationally restricted 2,3-dihydro-1,3,4-thiadiazole-containing angiotensin converting enzyme inhibitor which is preferentially eliminated by the biliary route in rats” (J Med Chem, 1991).

Data set [1] deals with T1, Angiotensin-converting enzyme (Rattus norvegicus) (UniProt P47820).
T1 sequence (whole entry): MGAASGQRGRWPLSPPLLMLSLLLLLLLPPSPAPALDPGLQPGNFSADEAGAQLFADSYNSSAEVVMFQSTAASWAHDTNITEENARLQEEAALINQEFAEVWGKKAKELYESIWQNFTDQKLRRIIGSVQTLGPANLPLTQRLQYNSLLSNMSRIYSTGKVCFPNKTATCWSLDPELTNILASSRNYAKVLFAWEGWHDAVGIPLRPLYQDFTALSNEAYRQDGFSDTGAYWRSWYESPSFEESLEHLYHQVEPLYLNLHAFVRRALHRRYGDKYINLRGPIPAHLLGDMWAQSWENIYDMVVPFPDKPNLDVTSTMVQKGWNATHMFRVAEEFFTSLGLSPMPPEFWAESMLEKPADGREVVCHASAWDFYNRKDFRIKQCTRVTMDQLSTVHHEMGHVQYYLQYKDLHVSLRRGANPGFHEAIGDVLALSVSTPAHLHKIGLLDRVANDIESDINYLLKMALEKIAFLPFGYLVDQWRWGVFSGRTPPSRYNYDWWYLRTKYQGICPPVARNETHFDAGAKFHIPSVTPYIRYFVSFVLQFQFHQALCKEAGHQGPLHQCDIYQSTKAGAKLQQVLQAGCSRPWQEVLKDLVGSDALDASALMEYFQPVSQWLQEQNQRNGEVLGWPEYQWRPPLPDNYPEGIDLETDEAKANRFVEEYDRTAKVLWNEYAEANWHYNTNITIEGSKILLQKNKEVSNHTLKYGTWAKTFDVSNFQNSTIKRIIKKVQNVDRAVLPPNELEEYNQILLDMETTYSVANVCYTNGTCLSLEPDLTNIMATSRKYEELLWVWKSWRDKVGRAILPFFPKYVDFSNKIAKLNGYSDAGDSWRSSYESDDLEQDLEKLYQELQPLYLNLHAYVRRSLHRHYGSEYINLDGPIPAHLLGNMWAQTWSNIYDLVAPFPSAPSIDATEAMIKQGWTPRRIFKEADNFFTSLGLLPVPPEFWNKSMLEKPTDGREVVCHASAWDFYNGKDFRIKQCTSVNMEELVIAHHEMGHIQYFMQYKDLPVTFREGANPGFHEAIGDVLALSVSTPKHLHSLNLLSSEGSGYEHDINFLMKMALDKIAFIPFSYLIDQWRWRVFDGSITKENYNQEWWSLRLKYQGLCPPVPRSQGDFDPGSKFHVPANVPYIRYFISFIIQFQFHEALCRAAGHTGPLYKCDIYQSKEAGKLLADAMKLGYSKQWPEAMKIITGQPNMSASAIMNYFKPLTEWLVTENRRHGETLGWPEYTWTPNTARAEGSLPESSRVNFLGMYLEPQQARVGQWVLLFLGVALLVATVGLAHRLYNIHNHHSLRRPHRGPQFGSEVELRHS
In words: Relative inhibitory activity against angiotensin I converting enzyme.

Data set [2] is described as follows: The acid dissociation constant, pKa was determined. 'a' represents value of C-terminus carboxylic acid. Type of data set: physicochemical. In short, it runs like this:
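Potentiometric titration at 25 °C on a thermostated automatic titrator. pKa values were calculated from pH–volume data. For one ester compound, ionization constants were instead obtained by the partition method in Miglyol 812–aqueous buffer systems.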

The nature of data set [3]: Compound was tested for its maximum lipophilicity. Format: physicochemical. The note with it: octanol/water. In short, it runs like this:
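Shake-flask distribution coefficients in octanol–aqueous buffer across pH, run in triplicate and reported as the mean. Aqueous phases were HCl below pH 2, McIlvaine citrate-phosphate at pH 2.2–4.8, and Sorensen phosphate above pH 5, all at ionic strength 0.02. Phases were assayed before and after partitioning by UV or reversed-phase HPLC. Maximum lipophilicity was taken from the distribution–pH profile.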

Data set [4] has as its target T2, Angiotensin-converting enzyme (Rattus norvegicus, UniProt P47820).
T2 sequence (P47820 whole entry): T1 sequence (whole entry)
The experiment in a line: Compound was tested for inhibitory activity against angiotensin I converting enzyme.

Data set [5] can be described thus: The acid dissociation constant, pKa was determined.'a' represents value of C-terminus carboxylic acid. Format: physicochemical. In short, it runs like this:
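Ionization constants came from potentiometric titration at 25 °C on a thermostated automatic titrator, with pKa calculated from the pH–volume data. For one ester, constants were instead determined by the partition method in Miglyol 812–aqueous buffer systems.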

Data set [6] can be described thus: Ratio of biliary and urinary excretion of angiotensin converting enzyme inhibitors in male rat after intravenous dosing. Type of data set: functional, Urine.
A short description of data set [7]: The acid dissociation constant, pKa was determined. a'' represents value of C-terminus carboxylic acid. Type of data set: physicochemical. In short, it runs like this: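 Ionization constants measured by potentiometric titration at 25 °C on a thermostated automatic titrator, with pKa calculated from pH-volume data. For one ester prodrug, constants were instead obtained by the partition method in Miglyol 812-aqueous buffer systems.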

Regarding `CC1=NN(C(=O)CCS)C(C(=O)O)S1` (stereo not given), in data set [1], the Relative activity was found to be 2.5. By pKa is commonly meant the pH at which an ionisable group is half protonated. For the compound `CCOC(=O)[C@H](CCc1ccccc1)N[C@@H](C)C(=O)N1CCC[C@H]1C(=O)O`, the pKa in data set [2] is 5.49. For the same compound, in data set [3], the “Log Dmax” value is recorded as -0.06. The compound `O=C(O)C1SC(c2ccco2)=NN1C(=O)CCS` (stereo not given) came in with a Relative activity in data set [1] of 1. Usually IC50 stands for the concentration at which inhibition is half-maximal. A lower IC50 goes with greater potency in that assay. In data set [4], `CC(C)(C)C1=NN(C(=O)[C@H](CCCCN)N[C@@H](CCc2ccccc2)C(=O)O)[C@H](C(=O)O)S1` yielded an IC50 of 0.7 nM.

Regarding `CC(C)(C)C1=NN(C(=O)CCS)C(C(=O)O)S1` (stereo not given), the Relative activity in data set [1] came to 5.6. Turning to `O=C(O)C1SC(c2ccccc2)=NN1C(=O)CCS` (stereo not given), the Relative activity in data set [1] is 1.3. For `CCOC(=O)[C@H](CCc1ccccc1)N[C@@H](C)C(=O)N1CC2(C[C@H]1C(=O)O)SCCS2`, the pKa in data set [5] came out at 5.5. In data set [3], the “Log Dmax” value came out at 0.87. Turning to `O=C(O)C1SC(C2CCCCC2)=NN1C(=O)CCS` (stereo not given), the Relative activity in data set [1] was found to be 6.3.

As to `O=C(O)C1SC(c2ccc(C(F)(F)F)cc2)=NN1C(=O)CCS` (stereo not given), in data set [1], the Relative activity was 1.6. In data set [5], `C[C@H](N[C@@H](CCc1ccccc1)C(=O)O)C(=O)N1N=C(C(C)(C)C)S[C@H]1C(=O)O` [UTIBAPRILAT] registered a pKa of 8. For the same compound, half-maximal inhibition in data set [4] (IC50) required 0.51 nM. In data set [6], the Ratio worked out at 14.6. Besides, the “Log Dmax” value in data set [3] worked out at 1.19.

Take `CCC[C@H](N[C@@H](C)C(=O)N1N=C(C(C)(C)C)S[C@H]1C(=O)O)C(=O)O`: half-maximal inhibition in data set [4] (IC50) was put at 0.6 nM. For the compound `COc1ccc(C2=NN(C(=O)CCS)C(C(=O)O)S2)cc1` (stereo not given), in data set [1], the Relative activity came out at 1.3.

Consider `O=C(O)C1SC(C23CC4CC(CC(C4)C2)C3)=NN1C(=O)CCS` (stereo not given), for which the Relative activity in data set [1] amounted to 1.3. For `NCCCC[C@H](N[C@@H](CCc1ccccc1)C(=O)O)C(=O)N1CCC[C@H]1C(=O)O` [LISINOPRIL ANHYDROUS], in data set [3], the “Log Dmax” value is given as -2.86. Further, the pKa in data set [7] is 11.1. `C[C@H](N[C@@H](CCc1ccccc1)C(=O)O)C(=O)N1CCC[C@H]1C(=O)O` [ENALAPRILAT ANHYDROUS] displayed a pKa in data set [5] of 8.02. In addition, in data set [3], the “Log Dmax” value is -0.7. For the compound `CCOC(=O)[C@H](CCc1ccccc1)N[C@@H](C)C(=O)N1N=C(C(C)(C)C)S[C@H]1C(=O)O` [UTIBAPRIL], the pKa in data set [5] was found to be 5.4. Moreover, the “Log Dmax” value in data set [3] is recorded as 1.61. Regarding `C[C@H](N[C@@H](CCc1ccccc1)C(=O)O)C(=O)N1N=C(c2ccccc2)S[C@H]1C(=O)O`, the IC50 in data set [4] is 1.5 nM.
